Test results reported in ChEMBL document CHEMBL4007456, “Heterocyclyl Tetracyclines. 1. 7-Trifluoromethyl-8-Pyrrolidinyltetracyclines: Potent, Broad Spectrum Antibacterial Agents with Enhanced Activity against Pseudomonas aeruginosa” (2017).
≈ marks a conversion by molar mass, not a printed value.

tested on: Klebsiella pneumoniae; experiment: Antibacterial activity against gram-negative Klebsiella pneumoniae KP457 harboring blacTX-M-15 extended spectrum beta-lactamase gene by CLSI method; format: functional
Procedure, shortened: (§1)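 CLSI broth microdilution MIC in fresh cation-adjusted Mueller Hinton broth, supplemented with defibrinated horse blood where appropriate. Compounds serially diluted in sterile deionized water. Runs accepted when comparator antibiotics against ATCC quality-control strains fell within recommended ranges.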

SMILES	MIC
CN(C)[C@@H]1C(O)=C(C(N)=O)C(=O)[C@@]2(O)C(O)=C3C(=O)c4c(O)cc([C@H]5CCCN5)c(C(F)(F)F)c4C[C@H]3C[C@@H]12	0.125 µg/mL (≈ 0.227 µM)

tested on: Enterobacter cloacae; experiment: Antibacterial activity against gram-negative Enterobacter cloacae EC1603 harboring tet(A) by CLSI method; format: functional; procedure, shortened: as §1

SMILES	MIC
CN(C)[C@@H]1C(O)=C(C(N)=O)C(=O)[C@@]2(O)C(O)=C3C(=O)c4c(O)cc([C@H]5CCCN5)c(C(F)(F)F)c4C[C@H]3C[C@@H]12	8 µg/mL (≈ 14.5 µM)

tested on: Staphylococcus aureus; experiment: Antibacterial activity against gram-positive Staphylococcus aureus SA158 harboring tet(K) by CLSI method; format: functional; procedure, shortened: as §1

SMILES	MIC
CN(C)[C@@H]1C(O)=C(C(N)=O)C(=O)[C@@]2(O)C(O)=C3C(=O)c4c(O)cc(-c5cccnc5)c(Cl)c4C[C@H]3C[C@@H]12	0.125 µg/mL (≈ 0.238 µM)
CN(C)c1c(C2CCCN2)cc(O)c2c1C[C@H]1C[C@H]3[C@H](N(C)C)C(O)=C(C(N)=O)C(=O)[C@@]3(O)C(O)=C1C2=O (stereo partly drawn)	1 µg/mL (≈ 1.9 µM)
CN(C)[C@@H]1C(O)=C(C(N)=O)C(=O)[C@@]2(O)C(O)=C3C(=O)c4c(O)cc([C@H]5CCCN5)c(C(F)(F)F)c4C[C@H]3C[C@@H]12	0.0312 µg/mL (≈ 0.0566 µM)

tested on: Burkholderia cenocepacia; experiment: Antibacterial activity against gram-negative Burkholderia cenocepacia BC240 by CLSI method; format: functional
Procedure, shortened: (§2)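 Defibrinated horse blood added where appropriate. Compounds serially diluted in sterile deionized water. Strains from ATCC unless otherwise noted. Runs accepted when comparator antibiotics fell within QC ranges for ATCC quality control strains.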

SMILES	MIC
CN(C)[C@@H]1C(O)=C(C(N)=O)C(=O)[C@@]2(O)C(O)=C3C(=O)c4c(O)cc(-c5cccnc5)c(Cl)c4C[C@H]3C[C@@H]12	8 µg/mL (≈ 15.2 µM)
CN(C)c1c(C2CCCN2)cc(O)c2c1C[C@H]1C[C@H]3[C@H](N(C)C)C(O)=C(C(N)=O)C(=O)[C@@]3(O)C(O)=C1C2=O (stereo partly drawn)	> 32 µg/mL
CN(C)[C@@H]1C(O)=C(C(N)=O)C(=O)[C@@]2(O)C(O)=C3C(=O)c4c(O)cc([C@H]5CCCN5)c(C(F)(F)F)c4C[C@H]3C[C@@H]12	8 µg/mL (≈ 14.5 µM)

tested on: Enterococcus faecalis; experiment: Antibacterial activity against gram-positive Enterococcus faecalis EFs327 harboring tet(M) by CLSI method; format: functional; procedure, shortened: as §1

SMILES	MIC
CN(C)[C@@H]1C(O)=C(C(N)=O)C(=O)[C@@]2(O)C(O)=C3C(=O)c4c(O)cc([C@H]5CCCN5)c(C(F)(F)F)c4C[C@H]3C[C@@H]12	16 µg/mL (≈ 29 µM)

tested on: Pseudomonas aeruginosa; experiment: Antibacterial activity against gram-negative Pseudomonas aeruginosa PA169 by CLSI method; format: functional; procedure, shortened: as §2

SMILES	MIC
CN(C)[C@@H]1C(O)=C(C(N)=O)C(=O)[C@@]2(O)C(O)=C3C(=O)c4c(O)cc(-c5cccnc5)c(Cl)c4C[C@H]3C[C@@H]12	> 32 µg/mL

tested on: Streptococcus pneumoniae; experiment: Antibacterial activity against gram-positive Streptococcus pneumoniae SP160 harboring tet(M) by CLSI method; format: functional; procedure, shortened: as §1

SMILES	MIC
CN(C)[C@@H]1C(O)=C(C(N)=O)C(=O)[C@@]2(O)C(O)=C3C(=O)c4c(O)cc(-c5cccnc5)c(Cl)c4C[C@H]3C[C@@H]12	8 µg/mL (≈ 15.2 µM)
CN(C)c1c(C2CCCN2)cc(O)c2c1C[C@H]1C[C@H]3[C@H](N(C)C)C(O)=C(C(N)=O)C(=O)[C@@]3(O)C(O)=C1C2=O (stereo partly drawn)	2 µg/mL (≈ 3.8 µM)
CN(C)[C@@H]1C(O)=C(C(N)=O)C(=O)[C@@]2(O)C(O)=C3C(=O)c4c(O)cc([C@H]5CCCN5)c(C(F)(F)F)c4C[C@H]3C[C@@H]12	1 µg/mL (≈ 1.81 µM)

tested on: Escherichia coli; experiment: Antibacterial activity against gram-negative Escherichia coli EC107 by CLSI method; format: functional
Procedure, shortened: as §2, with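 “Broth microdilution MIC per CLSI in cation-adjusted Mueller Hinton broth, prepared fresh and held at 4 °C. Defibrinated” for “Defibrinated”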

SMILES	MIC
CN(C)[C@@H]1C(O)=C(C(N)=O)C(=O)[C@@]2(O)C(O)=C3C(=O)c4c(O)cc(-c5cccnc5)c(Cl)c4C[C@H]3C[C@@H]12	2 µg/mL (≈ 3.8 µM)
CN(C)c1c(C2CCCN2)cc(O)c2c1C[C@H]1C[C@H]3[C@H](N(C)C)C(O)=C(C(N)=O)C(=O)[C@@]3(O)C(O)=C1C2=O (stereo partly drawn)	2 µg/mL (≈ 3.8 µM)
CN(C)[C@@H]1C(O)=C(C(N)=O)C(=O)[C@@]2(O)C(O)=C3C(=O)c4c(O)cc([C@H]5CCCN5)c(C(F)(F)F)c4C[C@H]3C[C@@H]12	≤ 0.0156 µg/mL

tested on: Staphylococcus aureus; experiment: Antibacterial activity against gram-positive Staphylococcus aureus SA101 by CLSI method; format: functional
Procedure, shortened: as §2, with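 “Broth microdilution MIC per CLSI in cation-adjusted Mueller Hinton broth, prepared fresh and held at 4 °C. Defibrinated” for “Defibrinated”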

SMILES	MIC
CN(C)[C@@H]1C(O)=C(C(N)=O)C(=O)[C@@]2(O)C(O)=C3C(=O)c4c(O)cc(-c5cccnc5)c(Cl)c4C[C@H]3C[C@@H]12	0.125 µg/mL (≈ 0.238 µM)
CN(C)c1c(C2CCCN2)cc(O)c2c1C[C@H]1C[C@H]3[C@H](N(C)C)C(O)=C(C(N)=O)C(=O)[C@@]3(O)C(O)=C1C2=O (stereo partly drawn)	2 µg/mL (≈ 3.8 µM)
CN(C)[C@@H]1C(O)=C(C(N)=O)C(=O)[C@@]2(O)C(O)=C3C(=O)c4c(O)cc([C@H]5CCCN5)c(C(F)(F)F)c4C[C@H]3C[C@@H]12	0.125 µg/mL (≈ 0.227 µM)

tested on: Staphylococcus aureus; experiment: Antibacterial activity against gram-positive Staphylococcus aureus SA161 harboring tet(M) by CLSI method; format: functional; procedure, shortened: as §1

SMILES	MIC
CN(C)[C@@H]1C(O)=C(C(N)=O)C(=O)[C@@]2(O)C(O)=C3C(=O)c4c(O)cc(-c5cccnc5)c(Cl)c4C[C@H]3C[C@@H]12	1 µg/mL (≈ 1.9 µM)
CN(C)c1c(C2CCCN2)cc(O)c2c1C[C@H]1C[C@H]3[C@H](N(C)C)C(O)=C(C(N)=O)C(=O)[C@@]3(O)C(O)=C1C2=O (stereo partly drawn)	32 µg/mL (≈ 60.8 µM)
CN(C)[C@@H]1C(O)=C(C(N)=O)C(=O)[C@@]2(O)C(O)=C3C(=O)c4c(O)cc([C@H]5CCCN5)c(C(F)(F)F)c4C[C@H]3C[C@@H]12	16 µg/mL (≈ 29 µM)

tested on: Streptococcus pneumoniae; experiment: Antibacterial activity against gram-positive Streptococcus pneumoniae SP193 by CLSI method; format: functional
Procedure, shortened: as §2, with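 “Broth microdilution MIC per CLSI in cation-adjusted Mueller Hinton broth, prepared fresh and held at 4 °C. Defibrinated” for “Defibrinated”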

SMILES	MIC
CN(C)[C@@H]1C(O)=C(C(N)=O)C(=O)[C@@]2(O)C(O)=C3C(=O)c4c(O)cc(-c5cccnc5)c(Cl)c4C[C@H]3C[C@@H]12	0.25 µg/mL (≈ 0.475 µM)

tested on: Stenotrophomonas maltophilia; experiment: Antibacterial activity against gram-negative Stenotrophomonas maltophilia SM256 by CLSI method; format: functional
Procedure, shortened: as §2, with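 “Broth microdilution MIC per CLSI in cation-adjusted Mueller Hinton broth, prepared fresh and held at 4 °C. Defibrinated” for “Defibrinated”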

SMILES	MIC
CN(C)[C@@H]1C(O)=C(C(N)=O)C(=O)[C@@]2(O)C(O)=C3C(=O)c4c(O)cc(-c5cccnc5)c(Cl)c4C[C@H]3C[C@@H]12	2 µg/mL (≈ 3.8 µM)
CN(C)c1c(C2CCCN2)cc(O)c2c1C[C@H]1C[C@H]3[C@H](N(C)C)C(O)=C(C(N)=O)C(=O)[C@@]3(O)C(O)=C1C2=O (stereo partly drawn)	32 µg/mL (≈ 60.8 µM)
CN(C)[C@@H]1C(O)=C(C(N)=O)C(=O)[C@@]2(O)C(O)=C3C(=O)c4c(O)cc([C@H]5CCCN5)c(C(F)(F)F)c4C[C@H]3C[C@@H]12	1 µg/mL (≈ 1.81 µM)

tested on: Enterococcus faecalis; experiment: Antibacterial activity against gram-positive Enterococcus faecalis EF159 harboring tet(M) by CLSI method; format: functional; procedure, shortened: as §1

SMILES	MIC
CN(C)[C@@H]1C(O)=C(C(N)=O)C(=O)[C@@]2(O)C(O)=C3C(=O)c4c(O)cc(-c5cccnc5)c(Cl)c4C[C@H]3C[C@@H]12	1 µg/mL (≈ 1.9 µM)

tested on: Enterococcus faecium; experiment: Antibacterial activity against gram-positive Enterococcus faecium EFm404 harboring tet(M) by CLSI method; format: functional; procedure, shortened: as §1

SMILES	MIC
CN(C)[C@@H]1C(O)=C(C(N)=O)C(=O)[C@@]2(O)C(O)=C3C(=O)c4c(O)cc([C@H]5CCCN5)c(C(F)(F)F)c4C[C@H]3C[C@@H]12	4 µg/mL (≈ 7.25 µM)

tested on: Klebsiella pneumoniae; experiment: Antibacterial activity against gram-negative Klebsiella pneumoniae KP153 harboring tet(A) by CLSI method; format: functional; procedure, shortened: as §1

SMILES	MIC
CN(C)[C@@H]1C(O)=C(C(N)=O)C(=O)[C@@]2(O)C(O)=C3C(=O)c4c(O)cc(-c5cccnc5)c(Cl)c4C[C@H]3C[C@@H]12	> 32 µg/mL

tested on: Escherichia coli; experiment: Antibacterial activity against gram-negative Escherichia coli EC155 harboring tet(A) by CLSI method; format: functional; procedure, shortened: as §1

SMILES	MIC
CN(C)[C@@H]1C(O)=C(C(N)=O)C(=O)[C@@]2(O)C(O)=C3C(=O)c4c(O)cc(-c5cccnc5)c(Cl)c4C[C@H]3C[C@@H]12	> 32 µg/mL
CN(C)c1c(C2CCCN2)cc(O)c2c1C[C@H]1C[C@H]3[C@H](N(C)C)C(O)=C(C(N)=O)C(=O)[C@@]3(O)C(O)=C1C2=O (stereo partly drawn)	32 µg/mL (≈ 60.8 µM)
CN(C)[C@@H]1C(O)=C(C(N)=O)C(=O)[C@@]2(O)C(O)=C3C(=O)c4c(O)cc([C@H]5CCCN5)c(C(F)(F)F)c4C[C@H]3C[C@@H]12	2 µg/mL (≈ 3.63 µM)

tested on: Acinetobacter baumannii; experiment: Antibacterial activity against gram-negative Acinetobacter baumannii AB250 by CLSI method; format: functional
Procedure, shortened: as §2, with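 “Broth microdilution MIC per CLSI in cation-adjusted Mueller Hinton broth, prepared fresh and held at 4 °C. Defibrinated” for “Defibrinated”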

SMILES	MIC
CN(C)[C@@H]1C(O)=C(C(N)=O)C(=O)[C@@]2(O)C(O)=C3C(=O)c4c(O)cc(-c5cccnc5)c(Cl)c4C[C@H]3C[C@@H]12	> 32 µg/mL
CN(C)c1c(C2CCCN2)cc(O)c2c1C[C@H]1C[C@H]3[C@H](N(C)C)C(O)=C(C(N)=O)C(=O)[C@@]3(O)C(O)=C1C2=O (stereo partly drawn)	> 32 µg/mL
CN(C)[C@@H]1C(O)=C(C(N)=O)C(=O)[C@@]2(O)C(O)=C3C(=O)c4c(O)cc([C@H]5CCCN5)c(C(F)(F)F)c4C[C@H]3C[C@@H]12	2 µg/mL (≈ 3.63 µM)

tested on: Pseudomonas aeruginosa; experiment: Antibacterial activity against gram-negative Pseudomonas aeruginosa PA555 by CLSI method; format: functional
Procedure, shortened: as §2, with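 “Broth microdilution MIC per CLSI in cation-adjusted Mueller Hinton broth, prepared fresh and held at 4 °C. Defibrinated” for “Defibrinated”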

SMILES	MIC
CN(C)[C@@H]1C(O)=C(C(N)=O)C(=O)[C@@]2(O)C(O)=C3C(=O)c4c(O)cc([C@H]5CCCN5)c(C(F)(F)F)c4C[C@H]3C[C@@H]12	8 µg/mL (≈ 14.5 µM)

tested on: Proteus mirabilis; experiment: Antibacterial activity against gram-negative Proteus mirabilis PM385 by CLSI method; format: functional
Procedure, shortened: as §2, with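 “Broth microdilution MIC per CLSI in cation-adjusted Mueller Hinton broth, prepared fresh and held at 4 °C. Defibrinated” for “Defibrinated”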

SMILES	MIC
CN(C)[C@@H]1C(O)=C(C(N)=O)C(=O)[C@@]2(O)C(O)=C3C(=O)c4c(O)cc([C@H]5CCCN5)c(C(F)(F)F)c4C[C@H]3C[C@@H]12	0.5 µg/mL (≈ 0.907 µM)

tested on: Proteus mirabilis; experiment: Antibacterial activity against gram-negative Proteus mirabilis PM122 by CLSI method; format: functional; procedure, shortened: as §2

SMILES	MIC
CN(C)[C@@H]1C(O)=C(C(N)=O)C(=O)[C@@]2(O)C(O)=C3C(=O)c4c(O)cc(-c5cccnc5)c(Cl)c4C[C@H]3C[C@@H]12	16 µg/mL (≈ 30.4 µM)
